The source of these data is ChEMBL document CHEMBL1287734, “Synthesis, molecular modeling and biological evaluation of guanidine derivatives as novel antitubulin agents” (Bioorg Med Chem, 2010).

Calls of active or inactive are those of the source. No cut-off for these calls is given here.

Assay [1] can be described thus: Inhibition of bovine brain tubulin polymerization by turbidimetric analysis. Also noted: species or system Bos taurus. A digest of the protocol:
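Purified bovine brain tubulin (10 µM) preincubated with varying compound concentrations in glutamate buffer at 30 °C, then cooled to 0 °C. GTP added, mixtures warmed to 30 °C in cuvettes, and assembly followed by turbidity.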

Assay [2] deals with MCF7. Briefly: Antiproliferative activity against human MCF7 cells after 48 hrs by MTT assay. The format is functional, cell-based. As to conditions: MCF7, 48 h. A digest of the protocol: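 After 24 h at 37 °C, 5% CO₂, compounds were added at preset concentrations for 48 h. MTT (2.5 mg/mL in PBS) was then added for 4 h, followed by 10% SDS–5% isobutyl alcohol–0.01 M HCl overnight at 37 °C. OD read at 570 nm. Triplicate wells per concentration; each assay run at least three times.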
A general note: Tetrazolium assays rely on reduction of a dye to a coloured formazan, in cell work by metabolically active cells.

The subject of assay [3] is MCF7. Briefly: Cell cycle arrest in human MCF7 cells assessed as accumulation at S phase at 50 nM after 24 hrs by flow cytometry relative to control. The assay is classed as functional. A digest of the protocol:
(§1)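 Cells treated at 50 nM or 500 nM for 24 h, collected and fixed overnight in 70% ethanol at −20 °C. After two PBS washes, RNase A (0.5 mg/mL) and propidium iodide (2.5 µg/mL) were added for 30 min. DNA content was measured by flow cytometry and the percentage of cells in each cycle phase was determined.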
On the technique in general: A flow cytometer gives signals particle by particle.

Assay [4] has as its system MCF7. Put plainly: Cell cycle arrest in human MCF7 cells assessed as accumulation at G1 phase at 500 nM after 24 hrs by flow cytometry relative to control. The assay is classed as functional. A digest of the protocol:
as §1

In assay [5] the test system is MCF7. Put plainly: Cell cycle arrest in human MCF7 cells assessed as accumulation at G2/M phase at 50 nM after 24 hrs by flow cytometry relative to control. The format is functional. The procedure, abridged: as §1
Assay [6] relates to MCF7. Briefly: Cell cycle arrest in human MCF7 cells assessed as accumulation at G2/M phase after 24 hrs by flow cytometry. The format is functional, cell-based. A digest of the protocol: as §1
Assay [7] relates to MCF7. Briefly: Induction of apoptosis in human MCF7 cells assessed as morphological changes at 1 uM after 24 hrs using DAPI staining by fluorescence microscopic analysis. The assay is classed as functional, cell-based. A digest of the protocol: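 Cells cultured on 6-well plates and treated at 0 or 1.0 µM for 24 h. Fixed in ice-cold 4% paraformaldehyde for 20 min, then permeabilized in 0.1% sodium citrate/0.1% Triton X-100 for 2 min at 4 °C. Stained with DAPI (300 nM) and examined by fluorescence microscopy for nuclear morphology.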

In assay [8] the test system is MCF7. Briefly: Cell cycle arrest in human MCF7 cells assessed as accumulation at G2/M phase at 500 nM after 24 hrs by flow cytometry relative to control. The format is functional. A digest of the protocol: as §1
Assay [9] deals with MCF7. Put plainly: Cell cycle arrest in human MCF7 cells assessed as accumulation at S phase at 500 nM after 24 hrs by flow cytometry relative to control. The assay is classed as functional. The procedure, abridged: as §1
The test system of assay [10] is MCF7. Put plainly: Cell cycle arrest in human MCF7 cells assessed as accumulation at G1 phase at 50 nM after 24 hrs by flow cytometry relative to control. The format is functional. The procedure, abridged: as §1
In assay [11] the test system is MCF7. Put plainly: Cell cycle arrest in human MCF7 cells assessed as accumulation at sub-G1 phase at 50 nM after 24 hrs by flow cytometry relative to control. The assay is classed as functional. The procedure, abridged:
as §1

For assay [12], the system named is MCF7. Briefly: Cell cycle arrest in human MCF7 cells assessed as accumulation at sub-G1 phase at 500 nM after 24 hrs by flow cytometry relative to control. The format is functional. A digest of the protocol:
as §1

The test system of assay [13] is MCF7. Briefly: Cell cycle arrest in human MCF7 cells assessed as accumulation at G1 phase after 24 hrs by flow cytometry relative to control. The assay is classed as functional. A digest of the protocol: as §1
Assay [14] has as its system MCF7. Briefly: Cell cycle arrest in human MCF7 cells assessed as accumulation at G2/M phase after 24 hrs by flow cytometry relative to control. The format is functional. The procedure, abridged: as §1
Assay [15] deals with MCF7. Put plainly: Cell cycle arrest in human MCF7 cells assessed as accumulation at sub-G1 phase after 24 hrs by flow cytometry relative to control. The assay is classed as functional. The procedure, abridged:
as §1

Assay [16] has as its system MCF7. Put plainly: Cell cycle arrest in human MCF7 cells assessed as accumulation at S phase after 24 hrs by flow cytometry relative to control. The format is functional. The procedure, abridged:
as §1

In general, IC50 refers to the concentration at which inhibition is half-maximal. A low value points to greater potency. Take `COc1cccc(/C=C/C(=N/NC(=N)N)c2ccccc2)c1`: the results for the 50% inhibitory concentration (IC50) in [1] and in [2] were 130 µM and 13 µM, respectively.

For the molecule `N=C(N)N/N=C(/C=C/c1cccc(F)c1)c1ccccc1`, the values for the IC50 in assay [1] and in [2] were 150 µM and 16 µM, respectively.

Consider `COc1ccc(C(/C=C/c2ccccc2)=N\NC(=N)N)cc1`, for which the half-maximal inhibitory concentration (IC50) in [1] stood at 130 µM; in assay [2] it was 13 µM.

As to `N=C(N)N/N=C(/C=C/c1ccc(-c2ccccc2)cc1)c1ccccc1`, the concentration for half-maximal inhibition (IC50) in [1] was 12 µM; in assay [2], 0.8 µM.

For `N=C(N)N/N=C(/C=C/c1ccc(F)cc1)c1ccccc1`, the half-inhibitory concentration (IC50) amounted to 28 µM in assay [1] and 2.5 µM in assay [2].

As to `N=C(N)N/N=C(/C=C/c1ccccc1F)c1ccccc1`, the IC50 in assay [1] is 42 µM; in assay [2], 3.9 µM.

Turning to `N=C(N)N/N=C(/C=C/c1ccccc1Cl)c1ccccc1`, the IC50 in assay [1] stood at 55 µM; in [2], 4.2 µM.

On to `N=C(N)N/N=C(/C=C/c1ccc(Br)cc1)c1ccccc1`, for which the IC50 in assay [1] amounted to 10 µM; in [2], 0.25 µM.

Take `N=C(N)N/N=C(/C=C/c1ccccc1)c1ccc(Cl)cc1`: the values for the half-maximal inhibitory concentration (IC50) in assay [1] and in assay [2] were 15 µM and 0.35 µM, respectively.

`N=C(N)N/N=C(/C=C/c1ccc(Cl)cc1)c1ccccc1`: the values for the IC50 in assay [1] and in assay [2] were 14 µM and 0.7 µM, respectively.

`N=C(N)N/N=C(/C=C/c1cccc2ccccc12)c1ccccc1`: the IC50 in [1] worked out at 18 µM; in [2], 1.6 µM.

Consider `COc1ccc(/C=C/C(=N/NC(=N)N)c2ccccc2)cc1`, for which the IC50 in [1] was 140 µM; in assay [2], 14 µM.

For the molecule `N=C(N)N/N=C(/C=C/c1ccc(OCc2ccccc2)cc1)c1ccccc1`, the IC50 in [1] was 16 µM; in assay [2] it was 1.2 µM.

With `Cc1ccc(C(/C=C/c2ccccc2)=N\NC(=N)N)cc1`, the figures for the IC50 in [1] and in [2] were 150 µM and 14 µM, respectively.

Turning to `N=C(N)N/N=C(/C=C/c1ccccc1)c1ccc(Cl)c(Cl)c1`, the IC50 is 24 µM in assay [1] and 1.9 µM in assay [2].

Turning to `COc1ccccc1/C=C/C(=N/NC(=N)N)c1ccccc1`, the IC50 in assay [1] was determined as 84 µM; in assay [2] it was 7.2 µM.

In the case of `N=C(N)N/N=C(/C=C/c1ccccc1)c1ccccc1`, the IC50 amounted to 140 µM in [1] and 17 µM in [2].

With `N=C(N)N/N=C(/C=C/c1ccccc1)c1ccc(Br)cc1`, the figures for the IC50 in assay [1] and in [2] were 8.4 µM and 0.09 µM, respectively. Further, the Activity was 14.54% in [3]; 1.5% in assay [4]; 23.38% in assay [5]; “Dose-dependent effect” in [6]; 54.12% in assay [8]; 3.14% in [9]. Further, the Activity in assay [10] was found to be 48.76%; in assay [11], 2.63%; in [12] it was 4.52%. Moreover, the result in assay [7] was Active.

For `COc1cc2c(c(OC)c1OC)-c1ccc(OC)c(=O)cc1[C@@H](NC(C)=O)CC2` [COLCHICINE], the Activity in [13] amounted to 8.58%; in assay [14] it was 43.11%; in [15], 14.58%; in assay [16] it was 8.16%.

Take `N=C(N)N/N=C(/C=C/c1ccccc1Br)c1ccccc1`: the IC50 in assay [1] stood at 52 µM; in assay [2] it was 4.2 µM.

As to `Cc1ccc(/C=C/C(=N/NC(=N)N)c2ccccc2)cc1`, the concentration for half-maximal inhibition (IC50) was determined as 170 µM in assay [1] and 16 µM in assay [2].

`COc1ccc(/C=C\c2cc(OC)c(OC)c(OC)c2)cc1O` [COMBRETASTATIN A4] came in with an IC50 in assay [1] of 2.2 µM.

Consider `N=C(N)N/N=C(/C=C/c1cccc([N+](=O)[O-])c1)c1ccccc1`, for which the IC50 in assay [1] turned out to be 85 µM; in assay [2], 6.5 µM.
